Source: ChEMBL document CHEMBL1128335, “Design and synthesis of piperidine-3-carboxamides as human platelet aggregation inhibitors” (J Med Chem, 1995)

How the values were obtained:
[1] = Partition coefficient (logP); format: physicochemical; settings: octanol/water
[2] = species on record: Homo sapiens; assay: Inhibitory activity against human platelet aggregation.; format: functional
Summary of the method: (§1)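 Human citrated PRP (blood:3.2% citrate 8:1; 120g, 15 min, 23 °C), count adjusted to 250 000–300 000/mm^3 with autologous PPP, gassed with 5% CO2/95% air, held at 37 °C. Test compound incubated 4 min. Aggregation triggered with each donor's minimal ADP concentration giving full biphasic response. Light transmission recorded 5.5 min. IC50 from regression of % inhibition on log molar concentration; mean ± SE, 4–6 determinations.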

[3] = species on record: Homo sapiens; assay: Inhibitory activity against human platelet aggregation at 200 uM; format: functional
[4] = species on record: Homo sapiens; assay: Inhibitory activity against human platelet aggregation; Inactive; format: functional; summary of the method: as §1

| logP ([1]; read-out: logP) | IC50 ([2]; Homo sapiens, read-out: IC50) | SMILES | also measured |
| --- | --- | --- | --- |
| 6.96 | 85.3 µM | CCN(CC)C(=O)C1CCCN(CCCCCCCCCCCCN2CCCC(C(=O)N(CC)CC)C2)C1 (stereo not drawn) | – |
| – | 20.9 µM | CCCCCCCCCCN1CCCC(C(=O)N2CCN(C(=O)C3CCCN(CCCCCCCCCC)C3)C(C)C2)C1 (stereo not drawn) | logP [1]: 9.58 |
| 5.55 | 58.8 µM | CC(C)N(C(=O)C1CCCN(Cc2ccc(CN3CCCC(C(=O)N(C(C)C)C(C)C)C3)cc2)C1)C(C)C (stereo not drawn) | – |
| 2.45 | > 500 µM | O=C(O)C1CCCN(Cc2ccc(CN3CCCC(C(=O)O)C3)cc2)C1 (stereo not drawn) | – |
| 3.49 | 217 µM | CCN(CC)C(=O)C1CCCN(Cc2ccc(Cl)cc2)C1 (stereo not drawn) | – |
| 5.55 | 18.4 µM | CCCCN(CC)C(=O)C1CCCN(Cc2ccc(CN3CCCC(C(=O)N(CC)CCCC)C3)cc2)C1 (stereo not drawn) | – |
| 3.49 | 2810 µM | CCN(CC)C(=O)C1CCCN(Cc2ccccc2Cl)C1 (stereo not drawn) | – |
| – | 25.9 µM | CCCCCCCCCCN1CCCC(C(=O)N2CCC(C3CCN(C(=O)C4CCCN(CCCCCCCCCC)C4)CC3)CC2)C1 (stereo not drawn) | logP [1]: 11.322 |
| 4.83 | – | Br.CCN(CC)C(=O)C1CCCN(Cc2ccc(C(C)(C)C)cc2)C1 (stereo not drawn) | inhibition at 200 µM [3]: 2%; IC50 [2]: Not Active |
| 2.75 | 7400 µM | CCN(CC)C(=O)C1CCCN(Cc2ccccc2)C1 (stereo not drawn) | – |
| 3.57 | 8460 µM | c1cc(CN2CCCCC2)ccc1CN1CCCCC1 | – |
| 4.63 | 84.6 µM | CCCCCN1CCCC(C(=O)N2CCCN(C(=O)C3CCCN(CCCCC)C3)CC2)C1 (stereo not drawn) | – |
| – | 22.9 µM | CCCCCCCCCCN1CCCC(C(=O)N2CC(C)N(C(=O)C3CCCN(CCCCCCCCCC)C3)C(C)C2)C1 (stereo not drawn) | logP [1]: 10.096 |
| – | – | CCCCCCCCCCN1CCCC(NC(=O)C2CCCN(CCCCCCCCCC)C2)C1 (stereo not drawn) | logP [1]: 9.96; IC50 [4]: Not Active |
| 3.48 | 34.6 µM | CCCN(C)C(=O)C1CCCN(Cc2ccc(CN3CCCC(C(=O)N(C)CCC)C3)cc2)C1 (stereo not drawn) | – |
| 5.92 | 207 µM | CCN(CC)C(=O)C1CCCN(CCCCCCCCCCN2CCCC(C(=O)N(CC)CC)C2)C1 (stereo not drawn) | – |
| 6.53 | 358 µM | CCCCCCCCCCN1CCCC(C(=S)N(CC)CC)C1 (stereo not drawn) | – |
| 2.3 | 589 µM | CC(O)C1CCCN(Cc2ccc(CN3CCCC(C(C)O)C3)cc2)C1 (stereo not drawn) | – |
| 5.76 | 242 µM | CCCCCCCCCCN1CCCC(C(=O)N(CC)CC)C1 (stereo not drawn) | – |
| 4.21 | 757 µM | CCOC(=O)C1CCCN(Cc2ccc(CN3CCCC(C(=O)OCC)C3)cc2)C1 (stereo not drawn) | – |
| 5.55 | 39.3 µM | CCCN(CCC)C(=O)C1CCCN(Cc2ccc(CN3CCCC(C(=O)N(CCC)CCC)C3)cc2)C1 (stereo not drawn) | – |
| 4.18 | 53.6 µM | O=C(NCc1ccccc1)C1CCCN(Cc2ccc(CN3CCCC(C(=O)NCc4ccccc4)C3)cc2)C1 (stereo not drawn) | – |

| logP ([1]; read-out: logP) | IC50 ([2]; Homo sapiens, read-out: IC50) | SMILES | also measured |
| --- | --- | --- | --- |
| – | 23.8 µM | CCCCCCCCCCN1CCCC(C(=O)N2CC(C)N(C(=O)C3CCCN(CCCCCCCCCC)C3)CC2C)C1 (stereo not drawn) | logP [1]: 10.096 |
| 4.6 | > 500 µM | CC1CCCN(Cc2ccc(CN3CCCC(C)C3)cc2)C1 (stereo not drawn) | – |
| 3.79 | 28.9 µM | O=C(C1CCCN(Cc2ccc(CN3CCCC(C(=O)N4CCCCC4)C3)cc2)C1)N1CCCCC1 (stereo not drawn) | – |
| 5.01 | 51.6 µM | CCN(CC)C(=S)C1CCCN(Cc2ccc(CN3CCCC(C(=S)N(CC)CC)C3)cc2)C1 (stereo not drawn) | – |
| 5.76 | 37.7 µM | CCN(Cc1ccccc1)C(=O)C1CCCN(Cc2ccc(CN3CCCC(C(=O)N(CC)Cc4ccccc4)C3)cc2)C1 (stereo not drawn) | – |
| 0.74 | 1650 µM | O=C(C1CCCN(Cc2ccc(CN3CCCC(C(=O)N4CCOCC4)C3)cc2)C1)N1CCOCC1 (stereo not drawn) | – |
| 3.39 | – | Br.Br.CCN(CC)C(=O)C1CC(C(=O)N(CC)CC)CN(Cc2ccc(CN3CC(C(=O)N(CC)CC)CC(C(=O)N(CC)CC)C3)cc2)C1 (stereo not drawn) | IC50 [4]: Not Active |
| 2.75 | 32.7 µM | O=C(C1CCCN(Cc2ccc(CN3CCCC(C(=O)N4CCCC4)C3)cc2)C1)N1CCCC1 (stereo not drawn) | – |
| 4.06 | 134 µM | COc1cc(CNC(=O)C2CCCN(Cc3ccc(CN4CCCC(C(=O)NCc5cc(OC)c(OC)c(OC)c5)C4)cc3)C2)cc(OC)c1OC (stereo not drawn) | – |
| 5.43 | 354 µM | CCN(CC)C(=O)C1CCCN(Cc2ccccc2-c2ccccc2CN2CCCC(C(=O)N(CC)CC)C2)C1 (stereo not drawn) | – |
| 8.14 | 277 µM | O=C(C1CCCN(Cc2ccc(CN3CCCC(C(=O)N4CCC(Cc5ccccc5)CC4)C3)cc2)C1)N1CCC(Cc2ccccc2)CC1 (stereo not drawn) | – |
| 4.89 | 214 µM | CCN(CC)C(=O)C1CCCN(CCCCCCCCN2CCCC(C(=O)N(CC)CC)C2)C1 (stereo not drawn) | – |
| 0.74 | – | CC(=O)NCC1CCCN(Cc2ccc(CN3CCCC(CNC(C)=O)C3)cc2)C1 (stereo not drawn) | – |
| 2.89 | 311 µM | O=C(C1CCCN(Cc2ccc(CN3CCCC(C(=O)N4CCSCC4)C3)cc2)C1)N1CCSCC1 (stereo not drawn) | – |
| 8.03 | 303 µM | O=C(C1CCCN(Cc2ccc(CN3CCCC(C(=O)N(Cc4ccccc4)Cc4ccccc4)C3)cc2)C1)N(Cc1ccccc1)Cc1ccccc1 (stereo not drawn) | – |
| – | 16 µM | CCCCCCCCCCN1CCCC(C(=O)N2CCN(C(=O)C3CCCN(CCCCCCCCCC)C3)CC2)C1 (stereo not drawn) | logP [1]: 9.06 |
| 3.49 | 1650 µM | CCN(CC)C(=O)C1CCCN(Cc2cccc(Cl)c2)C1 (stereo not drawn) | – |
| 6.59 | 48.8 µM | CCCCCCN(C)C(=O)C1CCCN(Cc2ccc(CN3CCCC(C(=O)N(C)CCCCCC)C3)cc2)C1 (stereo not drawn) | – |
| 5.43 | 478 µM | CCN(CC)C(=O)C1CCCN(Cc2ccc(-c3ccc(CN4CCCC(C(=O)N(CC)CC)C4)cc3)cc2)C1 (stereo not drawn) | – |
| 4.57 | > 1000 µM | CCN(CC)C(=O)C1CCCN(CC2CCC(CN3CCCC(C(=O)N(CC)CC)C3)CC2)C1 (stereo not drawn) | – |
| 3.48 | 144 µM | CC(C)N(C)C(=O)C1CCCN(Cc2ccc(CN3CCCC(C(=O)N(C)C(C)C)C3)cc2)C1 (stereo not drawn) | – |

| SMILES | logP ([1]; read-out: logP) | IC50 ([2]; Homo sapiens, read-out: IC50) | also measured |
| --- | --- | --- | --- |
| CCN(CC)C(=O)C1CCCN(CN2CC2)C1 (stereo not drawn) | 2.43 | 3250 µM | – |
